According to ChEMBL document CHEMBL1147217, “ent-Kaurane diterpenoids from croton tonkinensis inhibit LPS-induced NF-kappaB activation and NO production” (J Nat Prod, 2003):

Columns and labels:
[1] = system: RAW264.7; test: (§1) Inhibition of LPS-induced NF-kappaB activation in mouse RAW264.7 cells after 24 hrs by SEAP reporter assay; assay type: cell-based
Procedure, shortened: (§2)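 RAW264.7 cells carrying a reporter plasmid with eight κB copies driving SEAP; seeded 5 × 10^4 cells/well, 3 h at 37 °C, then test agent at various concentrations plus LPS (1 µg/mL) for 24 h. Supernatant heated 65 °C 5 min, mixed with SEAP buffer (diethanolamine, MgCl2, L-homoarginine) 10 min 37 °C, then p-nitrophenyl phosphate at 37 °C; A405. IC50 values; means ± SD of six independent experiments.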

[2] = as §1; assay type: cell-based; details: RAW264.7, 24 h; procedure, shortened: as §2
[3] = system: RAW264.7; test: Cytotoxicity against mouse RAW264.7 cells upto 3 uM by MTT assay; assay type: cell-based
[4] = system: RAW264.7; test: Inhibition of LPS-induced NO production in mouse RAW264.7 cells after 24 hrs by Griess method; assay type: functional, cell-based; details: RAW264.7, 24 h
Procedure, shortened: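 RAW264.7 cells at 1 × 10^5 cells/well, 3 h incubation, then LPS (1 µg/mL) for 24 h with or without test agent. Supernatant nitrite measured as NO readout by Griess reaction (equal volume of 0.1% N-(1-naphthyl)ethylenediamine/1% sulfanilamide in 5% phosphoric acid); absorbance 570 nm. IC50 values; means ± SD of six independent experiments.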

C=C1C(=O)[C@]23C[C@H]1CC[C@H]2[C@]1(C)CCC[C@](C)(COC(C)=O)[C@H]1C[C@H]3O
Activity [1]: Dose-dependent effect
IC50 [2]: 100 nM
Activity [3]: Non-toxic
IC50 [4]: 210 nM

C=C1C(=O)O[C@@H]2C3O[C@]3(C)CC/C=C(\C)CC[C@@H]12 (some centres undefined)
IC50 [2]: 2340 nM
IC50 [4]: 2010 nM

N=C(N)NN [PIMAGEDINE]
IC50 [4]: 4060 nM

C=C1C(=O)[C@@]23[C@H](O)C[C@@H]4[C@@](C)(COC(C)=O)CCC[C@@]4(C)[C@@H]2CC[C@@H]1[C@H]3O
Activity [1]: Dose-dependent effect
IC50 [2]: 70 nM
Activity [3]: Non-toxic
IC50 [4]: 150 nM

C=C1C(=O)[C@@]23[C@H](O)C[C@@H]4C(C)(C)CC[C@@H](OC(C)=O)[C@@]4(C)[C@@H]2CC[C@@H]1[C@H]3O
Activity [1]: Dose-dependent effect
IC50 [2]: 420 nM
Activity [3]: Non-toxic
IC50 [4]: 470 nM

C=C1C(=O)[C@@]23[C@H](O)C[C@@H]4C(C)(C)CCC[C@@]4(C)[C@@H]2CC[C@@H]1[C@H]3O
Activity [1]: Dose-dependent effect
IC50 [2]: 110 nM
Activity [3]: Non-toxic
IC50 [4]: 260 nM
